CHO parental Ca = ATP-evoked calcium signal inhibitors, parental CHO, primary screen, counter-screen for OX1R antagonist project, cell-based, fluorescence, Fluo-8 calcium dye | parental CHO-K1, ATP-induced calcium, Fluo-8 fluorescence | 0.63% of 330,000 active | inhibition, % at 5.6 µM;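 active = inhibition above that plate's mean sample inhibition plus 3 SD, cut at about 26% in these data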;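 also: 0% = ATP-challenged DMSO wells and 100% = DMSO wells without ATP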
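test system = CHO parental line | reagent = ATP stimulus | measured by = intracellular calcium via Fluo-8 no-wash fluorescent dye | control set = ATP and no-ATP DMSO wells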
OX1R antag-1 = antagonists of human orexin 1 receptor (OX1R). AID 485270, 2010. 1.8% of 330,000 active. inhibition, % at 6.6 µM. Orexin/Hypocretin receptor type 1 (Homo sapiens), O43613. OX1R-expressing cells, FRET antagonist read-out; in the data active = inhibition mostly above about 38%, no sharp cut-off; inactive = mostly below about 40%;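 also: 0% = agonist challenge alone and 100% = reference antagonist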
Target sequence (O43613 whole entry, looked up): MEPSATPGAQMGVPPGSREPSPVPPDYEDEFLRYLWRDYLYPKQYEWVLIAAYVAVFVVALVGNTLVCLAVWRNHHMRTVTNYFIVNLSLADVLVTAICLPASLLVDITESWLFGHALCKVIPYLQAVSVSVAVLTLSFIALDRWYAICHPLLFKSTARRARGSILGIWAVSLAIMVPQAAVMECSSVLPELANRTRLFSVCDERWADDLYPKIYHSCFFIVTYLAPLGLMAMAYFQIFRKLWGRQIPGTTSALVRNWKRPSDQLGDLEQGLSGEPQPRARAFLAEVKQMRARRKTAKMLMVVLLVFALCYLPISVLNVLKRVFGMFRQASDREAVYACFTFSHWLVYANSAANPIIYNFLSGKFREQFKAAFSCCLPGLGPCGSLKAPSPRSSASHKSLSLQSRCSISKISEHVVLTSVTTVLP
TAAR1 ag = human TAAR1 agonists, primary screen, Fluo-8 calcium fluorescence, CHO RD-HGA16 cells | vehicle wells 0%, saturating PEA agonist 100% | Trace amine-associated receptor 1 (Homo sapiens), Q96RJ0 | 0.99% of 360,000 active | AID 624467, 2012 | activation, % at 3 µM;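 active = activation above the mean activation of all test compounds in the run plus 3 SD, cut at about 38% in these data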
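Test system: RD-HGA16 (CHO) cells co-expressing Gα16 and hTAAR1; dosing: one-point dosing at 3 µM (nominal); timing: 17-24 h seeding, 75 min 37 °C dye, 30 min RT; signal: kinetic Fluo-8 calcium fluorescence; read-out basis: % activation relative to PEA EC100 response; controls: DMSO and PEA EC100; replicates: n 1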
TAAR1 antagonist = human TAAR1 antagonists, primary screen, Fluo-8 calcium fluorescence, CHO RD-HGA16 cells | 1.5% of 360,000 active | inhibition, % at 3 µM | antagonist | Trace amine-associated receptor 1 (Homo sapiens), Q96RJ0;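 active = inhibition above a per-plate cutoff, the mean inhibition of test compounds on that plate plus 3 SD, cut at about 49% in these data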;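 also: 0% = DMSO plus EC80 beta-PEA response and 100% = DMSO alone without agonist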
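Test system: RD-HGA16 CHO cells with stable hTAAR1 and Gα16 / Probe or stimulus: EC80 β-phenethylamine stimulus / Times: seeding 17-24 h prior, 75-min 37 °C, 30-min RT dye loading / Detection: Fluo-8 calcium-sensitive fluorescence / Read-out basis: % inhibition scaled between DMSO and EC80 PEA controls / Repeats: singlicate, one well per test compound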
GPR7 antagonist = GPR7 receptor antagonists, primary screen, cell-based, fluorescence, single concentration; 1.1% of 290,000 active; GPR7-expressing cells, fluorescence antagonist assay; inhibition, % at 4.4 µM; Neuropeptides B/W receptor type 1 (Homo sapiens), P48145; in the data active = inhibition above about 16%, passing the limit was not always enough;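 also: cells stimulated with the agonist NPW; 0% = agonist with vehicle and 100% = vehicle without agonist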
Target sequence (P48145 whole entry, looked up): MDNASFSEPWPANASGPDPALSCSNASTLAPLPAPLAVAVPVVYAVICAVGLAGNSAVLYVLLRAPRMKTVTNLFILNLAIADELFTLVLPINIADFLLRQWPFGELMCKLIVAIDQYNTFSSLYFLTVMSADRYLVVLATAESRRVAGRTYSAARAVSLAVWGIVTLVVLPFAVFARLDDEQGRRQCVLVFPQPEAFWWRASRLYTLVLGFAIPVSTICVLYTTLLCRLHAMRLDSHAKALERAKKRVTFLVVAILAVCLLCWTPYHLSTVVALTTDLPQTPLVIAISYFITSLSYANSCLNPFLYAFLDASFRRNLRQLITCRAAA
OX1R antag-2 = OX1R (HCRTR1) antagonists, primary screen, fluorescence, CHO/OX1R cells, Fluo-8 calcium, orexin A; AID 434989, 2010; Orexin/Hypocretin receptor type 1 (Homo sapiens), O43613; Fluo-8 calcium fluorescence; inhibition, % at 5 µM; 0.43% of 330,000 active;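 active = inhibition above its plate's threshold, mean inhibition of all tested compounds on the plate plus 3 SD, cut at about 37% in these data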;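 also: 0% = orexin A challenge wells and 100% = SB-334867-A antagonist wells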
OX1R HTRF confirm = OX1R (HCRTR1) antagonists, confirmation, cell-based, HTRF | shares compounds with OX1R antag-1 | OX1R-expressing cells, HTRF antagonist assay | inhibition, % at 6.6 µM | 49% of 1,800 active; in the data active = inhibition above about 55%;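 also: CHO cells expressing OX1R stimulated with orexin A at about EC80; 0% = agonist challenge alone and 100% = reference antagonist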
CHO-K1 HTRF cnt = signal inhibition in parental CHO-K1 cells, counter-screen for OX1R antagonist project, cell-based, HTRF. shares compounds with OX1R antag-1. HTRF counterscreen. inhibition, % at 6.6 µM. 48% of 1,800 active; in the data active = inhibition above about 17%;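 also: 0% = agonist challenge with vehicle and 100% = vehicle alone without agonist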
Active calls of the source: *. A selection: hits, their analogues and other compounds. The true share with any hit is near 4.5%.

Cc1cc2ncn(S(=O)(=O)c3ccc(S(N)(=O)=O)cc3)c2cc1C was read as TAAR1 ag -0.1 and TAAR1 antagonist 3.7.
For CC(=O)c1cccc(NC(=O)CCNS(=O)(=O)c2cccc3nonc23)c1 the results were CHO parental Ca -20.5, OX1R antag-1 97.4*, TAAR1 ag -0.5, TAAR1 antagonist 4.2, GPR7 antagonist -9.4, OX1R antag-2 -5.4, OX1R HTRF confirm 25.3 and CHO-K1 HTRF cnt 22.8*.
Screening CCC(=O)N1CCN(c2ccccc2NC(=O)c2ccc([N+](=O)[O-])o2)CC1 returned CHO parental Ca -14.8, OX1R antag-1 27.9, TAAR1 ag -0.1, TAAR1 antagonist 17.9, GPR7 antagonist 20.8 and OX1R antag-2 -21.1.
`O=C1NCCN1c1ncc([N+](=O)[O-])s1` gave CHO parental Ca 6.3, OX1R antag-1 81.7*, TAAR1 ag 1.1, TAAR1 antagonist -12.6, OX1R antag-2 -2.0, OX1R HTRF confirm 62.6* and CHO-K1 HTRF cnt 87.9*.
CN(CC(=O)Nc1ccc(N2CCOCC2)cc1)C(=O)CCNC(=O)c1ccc(Br)cc1 was read as CHO parental Ca -12.2, OX1R antag-1 7.5, TAAR1 ag 0.6, TAAR1 antagonist -7.0 and OX1R antag-2 -15.9.
Screening Cc1ccc2nc3c(cc(C#N)c(=O)n3-c3nccs3)c(=O)n2c1 returned CHO parental Ca -4.3, OX1R antag-1 168.9*, TAAR1 ag 6.3, TAAR1 antagonist 3.3, GPR7 antagonist -6.4, OX1R antag-2 -12.6, OX1R HTRF confirm 90.1* and CHO-K1 HTRF cnt 77.3*.
Screening N#CC1=C(N)Oc2c(oc(CO)cc2=O)C1c1ccsc1 (stereo not drawn) returned CHO parental Ca 14.1, OX1R antag-1 91.6*, TAAR1 ag 15.1, TAAR1 antagonist -2.9, GPR7 antagonist -4.9, OX1R antag-2 8.2, OX1R HTRF confirm 23.5 and CHO-K1 HTRF cnt 17.6*.
Screening N#CCSc1nc(-c2ccccc2)nc2ccccc12 returned CHO parental Ca -12.7, OX1R antag-1 93.8*, TAAR1 ag 15.3, TAAR1 antagonist 1.8, GPR7 antagonist -11.9, OX1R antag-2 17.6, OX1R HTRF confirm 88.5* and CHO-K1 HTRF cnt 5.3.
Screening CS(=O)(=O)Nc1ccc(C(=O)Nc2ccccc2C(=O)NCc2ccco2)cc1 returned CHO parental Ca -10.8, OX1R antag-1 19.3, TAAR1 ag 8.5, TAAR1 antagonist 27.1, GPR7 antagonist 2.2 and OX1R antag-2 -10.0.
Screening Cc1ccc2c(c1)/C(=N/OS(=O)(=O)c1ccccc1)CCS2 returned CHO parental Ca -9.5, OX1R antag-1 13.1, TAAR1 ag -1.1, TAAR1 antagonist 18.4, GPR7 antagonist -7.9 and OX1R antag-2 -5.8.
`CCOc1ccc(C(C(=O)NCC2CCCO2)N(C(=O)c2snc(C(N)=O)c2N)c2ccccc2F)cc1` (stereo not drawn) gave CHO parental Ca -13.2, OX1R antag-1 21.7, TAAR1 ag 24.5, TAAR1 antagonist 47.4, GPR7 antagonist -4.7 and OX1R antag-2 -7.4.
CCOC(=O)N1CCN(C2CCCN(C(=O)c3cccc(Cl)c3)C2)CC1 (stereo not drawn) was read as CHO parental Ca -16.8, OX1R antag-1 8.6, TAAR1 ag 3.5, TAAR1 antagonist -8.9, GPR7 antagonist -7.9 and OX1R antag-2 -9.1.
`O=[N+]([O-])c1ccc(CN2CCCCCC2)cc1` gave CHO parental Ca -3.6, OX1R antag-1 22.8, TAAR1 ag 5.6, TAAR1 antagonist -15.5, GPR7 antagonist -8.8 and OX1R antag-2 -11.9.
Screening COc1ccccc1N(C)S(=O)(=O)c1ccc(C(=O)Nc2ccncc2)cc1 returned CHO parental Ca -6.6, OX1R antag-1 35.1, TAAR1 ag 9.0, TAAR1 antagonist 39.7 and OX1R antag-2 -17.1.
For COC(=O)N/N=C/c1ccc([N+](=O)[O-])s1 the results were CHO parental Ca 4.0, OX1R antag-1 105.8*, TAAR1 ag 1.3, TAAR1 antagonist -11.2, GPR7 antagonist -3.0, OX1R antag-2 9.6, OX1R HTRF confirm 43.9 and CHO-K1 HTRF cnt 84.9*.
Screening CC(C)c1ccc(NC(=O)CCCN2C(=S)NC(C)(C)CC2C)cc1 (stereo not drawn) returned CHO parental Ca -19.7, OX1R antag-1 99.5*, TAAR1 ag -1.2, TAAR1 antagonist -22.0, GPR7 antagonist -9.5, OX1R antag-2 -29.3, OX1R HTRF confirm 16.4 and CHO-K1 HTRF cnt 10.0.
Screening Cc1cccc2nc(-c3cccc(NC(=O)c4ccc(Cl)cc4)c3)cn12 returned CHO parental Ca -26.7, OX1R antag-1 84.2*, TAAR1 ag -1.0, TAAR1 antagonist -5.8, GPR7 antagonist -6.6, OX1R antag-2 -18.2, OX1R HTRF confirm 78.7* and CHO-K1 HTRF cnt 24.4*.
For COc1ccc(C(=O)Nc2nc3ccccc3c(=O)[nH]2)cc1 the results were CHO parental Ca -12.9, OX1R antag-1 42.4, TAAR1 ag 10.0, TAAR1 antagonist -9.9, GPR7 antagonist 3.9 and OX1R antag-2 -9.4.
For CN(CC(=O)Nc1ccccc1C(F)(F)F)C(=O)CSc1nnc(-c2ccncc2)n1C the results were CHO parental Ca 6.8, OX1R antag-1 6.7, TAAR1 ag 23.9, TAAR1 antagonist -5.8 and OX1R antag-2 -17.5.
Screening c1ccc(Nc2nc(-c3ccccc3)nc3ccccc23)cc1 returned CHO parental Ca -16.6, OX1R antag-1 9.4, TAAR1 ag 1.8, TAAR1 antagonist 14.5, GPR7 antagonist -5.6 and OX1R antag-2 -15.4.
For O=C1NC2(Nc3ccccc31)C(=O)Nc1ccccc12 (stereo not drawn) the results were CHO parental Ca -24.8, OX1R antag-1 80.1*, TAAR1 ag 13.5, TAAR1 antagonist 21.6, GPR7 antagonist -6.4, OX1R antag-2 -8.5, OX1R HTRF confirm 22.1 and CHO-K1 HTRF cnt 5.9.
For OC(c1ccc(CN2CCCCC2)cc1)c1ncc(-c2ccccc2F)[nH]1 (stereo not drawn) the results were TAAR1 ag 4.3 and TAAR1 antagonist -0.5.
Screening CNc1oc(-c2ccccc2Cl)nc1C#N returned CHO parental Ca -4.2, OX1R antag-1 19.8, TAAR1 ag 2.9, TAAR1 antagonist -4.5, GPR7 antagonist 8.7 and OX1R antag-2 -2.6.

Screens deposited in PubChem BioAssay by The Scripps Research Institute Molecular Screening Center.
